# Assay outcomes from PubChem.
# Shown are actives, neighbours in structure and some others; about 1.4% of the full set was active somewhere.
# RBBP9 inh: human RBBP9 inhibitors, primary screen, biochemical, fluorescence polarization, FP-Rh probe, HTS; Serine hydrolase RBBP9 (Homo sapiens), O75884; recombinant RBBP9; inhibition, % at 7.94 µM; 0.2% of 220,000 active; AID 1515, 2009;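 active = inhibition above the campaign mean of all tested compounds plus 3 SD, cut at about 14% in these data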;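 note: plate controls were DMSO wells with RBBP9 for no effect and wells lacking RBBP9 protein for full effect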
# Target sequence (O75884 whole entry, looked up): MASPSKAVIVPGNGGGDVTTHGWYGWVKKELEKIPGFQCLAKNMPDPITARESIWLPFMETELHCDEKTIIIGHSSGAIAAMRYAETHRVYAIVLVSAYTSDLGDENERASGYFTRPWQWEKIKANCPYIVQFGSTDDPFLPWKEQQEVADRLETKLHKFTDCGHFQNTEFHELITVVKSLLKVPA
#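 Material: RBBP9 protein. Amount: RBBP9 at 2.5 µM in dispensed solution, before mixing. Schedule: 30 min then 45 min, 25 °C. Medium: Tris buffer pH 8.0, NaCl, Pluronic. Measured by: fluorescence polarization. Measure: percent inhibition from mP, scaled between DMSO and no-protein wells. Replication: one well per compound.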
# mABHD4 FP: ABHD4 inhibitors, primary screen, biochemical, fluorescence polarization, mouse. (Lyso)-N-acylphosphatidylethanolamine lipase (Mus musculus), Q8VD66. purified mABHD4, FP-Rh probe fluorescence polarization. inhibition, % at 8.92 µM. 0.54% of 370,000 active. AID 720543, 2013;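 active = inhibition exceeding the mean over every tested compound plus 3 SD, cut at about 30% in these data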;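 note: 0% = plate median of compound wells and 100% = S159A mutant with DMSO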
# Target sequence (Q8VD66 whole entry, looked up): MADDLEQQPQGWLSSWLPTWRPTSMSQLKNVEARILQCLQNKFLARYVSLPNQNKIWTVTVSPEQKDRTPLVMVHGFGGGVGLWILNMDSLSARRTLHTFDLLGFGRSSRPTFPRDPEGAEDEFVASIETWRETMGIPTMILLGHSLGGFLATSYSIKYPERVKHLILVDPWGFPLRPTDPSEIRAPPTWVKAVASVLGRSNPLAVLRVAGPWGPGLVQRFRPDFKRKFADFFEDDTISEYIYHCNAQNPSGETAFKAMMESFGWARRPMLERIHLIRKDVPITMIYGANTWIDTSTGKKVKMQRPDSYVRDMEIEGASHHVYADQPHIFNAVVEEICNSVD
#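 System: mouse ABHD4 enzyme, wild type / Medium: HEPES pH 7.0, NaCl, Pluronic buffer / Reagent: FP-Rh activity-based fluorescent probe / Control set: S159A mutant high control, sample median low control / Detection: fluorescence polarization with parallel and perpendicular emission, 525/598 nm / Schedule: 45 min + 60 min at 25 °C / Compound dosing: 8.92 µM, single dose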
# SIAE inh: human SIAE inhibitors, primary screen, biochemical, fluorescence polarization, FP-Rh probe, 1536-well HTS; Sialate O-acetylesterase (Homo sapiens), Q9HAT2; SIAE FP-Rh probe binding; inhibition, % at 9.66 µM; 0.69% of 370,000 active;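 active = inhibition above a cutoff: mean of compounds within the control limits plus 3 SD of those, cut at about 17% in these data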;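 note: 0% = plate median of compound wells and 100% = probe without SIAE protein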
# HTRA1 inhibitor: HTRA1 serine protease inhibitors, primary screen, biochemical, fluorescence polarization, HTS | 0.5% of 340,000 active | inhibition, % at 5.96 µM | recombinant HTRA1, FP-rhodamine activity-based probe | Q92743 | AID 504803, 2011; in the data active = inhibition above about 36%;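 note: 0% = enzyme with DMSO and 100% = wells lacking enzyme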
# SIAE confirm: human SIAE inhibitors, retest, confirmation, biochemical, fluorescence polarization, FP-Rh probe, triplicate; shares compounds with SIAE inh; SIAE FP-Rh activity-based probe; inhibition, % at 9.66 µM; 13% of 2,300 active; AID 1117263, 2014;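 active = mean inhibition of the replicates above the hit cutoff set in the primary screen, cut at about 17% in these data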;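 note: 0% = SIAE with DMSO and probe and 100% = probe without SIAE; inhibitors lower polarization as more probe stays unbound to SIAE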
# * hit, by the source's call; . = not tested or not shown.
SMILES,RBBP9 inh,mABHD4 FP,SIAE inh,HTRA1 inhibitor,SIAE confirm
CC(Oc1cc2oc(=O)c3c(c2cc1Cl)CCC3)C(=O)N1C[C@H]2C[C@@H](C1)c1cccc(=O)n1C2 (some centres not stated),.,8,18*,-9,0
C[C@H]1[C@@H](OC(=O)NCc2ccc(Cl)c(Cl)c2)CC[C@@]23CCCN2C(=O)CCC[C@@H]13,.,2,-3,.,.
O=C(N[C@H](Cc1ccccc1)C(=O)N1CCN(CC(=O)N2CCCC2)CC1)[C@H]1O[C@@H](n2ccc(=O)[nH]c2=O)[C@H](O)[C@@H]1O,.,-1,47*,.,43*
COc1cc(OC)c(C2SCCCS2)cc1OC,-7,-3,18*,-1,1
O=C(COC(=O)c1ccc(CSc2ccc(Cl)cc2)cc1)Nc1ccccc1,-5,1,20*,-3,-4
Cc1ccc(C(=O)O)cc1S(=O)(=O)N1CCCC1,-7,-12,-2,9,.
Cc1cc(C)cc(NC(=S)NCc2ccc3[nH]c4c(c3c2)CCCC4)c1,-6,3,17*,3,2
Clc1ncc(CN2CCN(Cc3ccccc3)CC2)s1,-1,-2,28*,1,-3
CN(C)S(=O)(=O)c1cccc(C(=O)NC2CCSc3ccccc32)c1 (configuration not stated),.,4,25*,1,-4
COc1ccc(C2=CC(=O)OC3(CCCCC3)O2)cc1,3,6,19*,-6,-4
Cc1[nH]n(-c2ccc([N+](=O)[O-])cc2)c(=O)c1N=Nc1nc2ccccc2s1,-5,.,.,.,.
COCc1cc(N2CCNC[C@@H]2C)ccc1N1CCN(Cc2ccccc2)[C@H](C)C1,.,9,17*,.,4
O=C(O)CCN1C(=O)/C(=C/c2ccc(-c3nc4ccccc4s3)o2)SC1=S,-8,27,-10,8,.
CCc1nc2ccc(C(=O)NC3CCN(Cc4ccccc4)CC3)cn2c1N(C)Cc1cc2ccccc2s1,.,9,1,.,.
CCOC(=O)/C(=C\c1c[nH]c2ccccc12)NC(C)=O,-1,5,18*,2,4
Cc1ccc(C)c(OCc2nc3ccccc3[nH]2)c1,-4,-1,37*,-6,5
CC(/C=C/c1ccc(N(C)C)cc1)=N\N=C1\NC(=O)CC(C(=O)Nc2ccccc2)S1 (configuration not stated),-2,-6,19*,20,7
O=S1(=O)c2ccc(N3CCCC3)cc2Oc2ccccc2CN1Cc1cn(Cc2ccc(F)cc2)nn1,.,5,1,.,.
CC(C)(C)Nc1c(C2CCNCC2)nc2c(OCc3ccccc3)cccn12,.,3,1,.,.
COCCCNC(=O)/C(C#N)=C/c1ccc(F)cc1,-2,-1,33*,2,0
CCn1c(SCC(=O)Nc2ccccc2)nc2ccccc2c1=O,.,0,17*,-7,4
O=C(Nc1ccc(N2CCOCC2)cc1)c1ccc([N+](=O)[O-])cc1,-1,5,17*,2,-1
NC(=O)c1c(N)sc2c1CCCC2,11,15,3,6,.
CN1[C@@H]2CC[C@H]1CC(OC(=O)[C@H](CO)c1ccccc1)C2 (some centres not stated),.,-1,0,1,.
COc1ccc(OC)c(S(=O)(=O)n2c(CN3CCOCC3)nc3ccccc32)c1,.,1,-3,.,.
SMILES,RBBP9 inh,mABHD4 FP,SIAE inh,HTRA1 inhibitor,SIAE confirm
CCOc1ccc(/C=N/NC(=O)c2cc3c(OC)cc(OC)cc3[nH]2)cc1OC,.,8,43*,5,0
COc1ccc(O)c(/C=N/NC(=S)NCCc2ccccc2)c1,.,7,18*,26,9
O=C(Nc1ccccc1)Nc1nc(-c2ccc(F)cc2)cs1,-10,1,4,-1,.
CC(Sc1nc(-c2ccccc2)c(-c2ccccc2)[nH]1)C(=O)NCC1CCCO1 (configuration not stated),.,4,21*,-6,-2
CCCC(C)NC(=O)CSc1nc(-c2ccccc2)cn1N (configuration not stated),-10,-11,17*,4,0
CCOC(=O)C(NC(=O)CC)(N1CCc2ccccc2C1)C(F)(F)F (configuration not stated),3,5,20*,0,3
O=C(Cc1ccc([N+](=O)[O-])cc1)N1CCN(c2ccc([N+](=O)[O-])cc2)CC1,.,0,-1,-6,.
CCN(CC)c1ccc(C=Nc2cccc(S(=O)(=O)N3CCOCC3)c2)c(O)c1,.,7,-5,-4,.
CC(C)[C@@H]1OC(=O)[C@@H]2CCCN2C(=O)[C@H](C)OC(=O)[C@H](C)[C@@H](C(C)C)NC(=O)[C@@H]2CCCN2C(=O)[C@H]([C@H](C)Cc2ccccc2)NC(=O)[C@@H]2CCCN2C(=O)[C@@H](C(C)C)N(C)C1=O,.,4,2,.,.
CCOC(=O)CC[C@H]1CC[C@]2(CCCN(C(=O)c3cccnc3)C2)O1,.,1,30*,.,-2
Cc1ccn2c(Nc3ccccc3C)c(-c3ccccn3)nc2c1,-3,7,18*,10,5
Oc1ccc(Br)cc1/C=N/NC(=S)NCCc1ccccc1,.,-5,18*,22,10
Cc1cccc(NC(=O)CSc2nnc3ccc(-c4ccccn4)nn23)c1,.,4,-7,1,.
Cc1cc(S(=O)(=O)c2ccc([N+](=O)[O-])cn2)ccc1Br,.,1,24*,0,7
O=C(CSc1nc2ccccc2o1)N/N=C/c1ccccc1,8,7,6,16,.
COc1cc(/C=C/C(=O)c2ccc(NS(=O)(=O)c3ccc(C)cc3)cc2)cc(OC)c1O,3,-8,78*,6,-33
COc1ccc(C(=O)Nc2cc(C)nn2-c2ccc(C)cc2)cc1,.,0,-2,-3,.
COc1cc(/C=N/Nc2nc3ccccc3s2)cc([N+](=O)[O-])c1O,-13,23,-7,14,.
Cc1cnc([N+](=O)[O-])n1CCOC(=O)NC(=O)c1ccc(C(F)(F)F)cc1,0,-2,2,0,.
Cc1ccc(-c2cc(C(=O)NCCCN3CCOCC3)no2)cc1,-8,3,0,-7,.
CSCC[C@H]1COC[C@@H](Cc2ccccc2)N1c1ccccc1,.,0,-9,-15,.
O=C(NCCCN1CCOCC1)c1sc2cc(Cl)ccc2c1Cl,-8,0,21*,3,2
COc1cccc(/C=C2/C(=O)NN(c3ccc(F)cc3)C2=O)c1,.,13,4,-5,.
O=[N+]([O-])c1ccc(/C=N/Nc2ccnc3cc(Cl)ccc23)o1,.,17,20*,22,5
COC(=O)C1CN(Cc2ccc(OC)cc2)CCS(=O)(=O)N1Cc1cn(CCOC(C)=O)nn1 (configuration not stated),.,7,5,.,.
CN(C(=O)COC(=O)CCC(=O)c1ccc(F)cc1)C1CCCCC1,.,-3,0,5,.
